The results in this text go back to the RNAGym collection of RNA variant scans (doi:10.1126/science.aae0568).

This sample holds only a part of the variants without activity. Some results are limits rather than exact numbers.

The labels stand for the following.
B1: tRNA (parent)
chain: GUUCCGUUGGCGUAAUGGUAACGCGUCUCCCUCCUAAGGAGAAGACUGCGGGUUCGAGUCCCGUACGGAACG

Variants of B1 are the subject of this data set. Briefly: yeast fitness relative to wild type (ratio to wild type); higher = fitter; tRNA-Arg(CCU), competitive growth, 37 C, YPD. Put shortly: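 Variants of the tRNA-Arg(CCU) gene were chemically synthesised with a 3% per-site mutation rate across 69 sites and placed at the native genomic locus in Saccharomyces cerevisiae. Six parallel replicates of the pooled strains were competed in YPD at 37°C for 24 hours, and gene amplicons from the start and end populations were read by 100-nucleotide paired-end sequencing. Darwinian fitness relative to wild type was derived from changes in genotype frequencies. Genotypes required ≥ 100 starting reads, and estimates < 0.5 were set to 0.5.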
In the case of A15C C46A G56C A70G, the yeast fitness was ≤ 0.5. As for U16A U47G G48C, the figure is 0.536; as for U32C C46G, 0.865; as for G17A G23C U64A A65C G67A, ≤ 0.5. Take U2C G50A: the yeast fitness was 0.878. Next, U35A G68U: 0.6.

For the variant C4A A15G G17A C61G, the yeast fitness is ≤ 0.5. As for U13A A36U A45U G52C A57U, the figure is ≤ 0.5; as for U2G A14G C29G A37U C62G C66U, ≤ 0.5; as for C34G C55A G68A, ≤ 0.5.

With C5G G9U A21C U54A A57G, the yeast fitness was ≤ 0.5.

For the variant C4A A14U A20C U28G C61U C62A, the yeast fitness is ≤ 0.5. For G25C G58C G68A, the yeast fitness stood at 0.639. Next, G25C C27G G58A: ≤ 0.5; U8C G39C: 0.67. For the variant U3A C34G A45G, the yeast fitness amounted to 0.537.

Regarding G6A C34G A37G U64C, the yeast fitness is ≤ 0.5. As to A14C G67U, the yeast fitness is 0.678. Consider C11A C33U A43U G67A, for which the yeast fitness is ≤ 0.5. As for G9A G25C U26G C46G A70U, the figure is ≤ 0.5; as for U13C A69C, 0.995. As for A36G A65U A70C, the figure is 0.684; as for U26G U32A G51A, ≤ 0.5; as for G23C C62A, 0.541. Next, U3C A42U C61G: 0.66; U8A A36U G68C: ≤ 0.5; G25A C31U G38C: 0.881. Take U3A C5A G6C A15G U16A U26G: the yeast fitness worked out at 0.512. As for C24A C49G A69C, the figure is ≤ 0.5.

For the variant A37U G44A A69C, the yeast fitness is ≤ 0.5.

In the case of C49U C60G, the yeast fitness is 0.609.

Regarding C5G C22G C55G A70U, the yeast fitness is ≤ 0.5. As for C27G C31A, the figure is 0.501; as for U3A A20C A21G C61A, 0.514.

U2A C33A C34U G56A A69C: the yeast fitness is ≤ 0.5. Next, A15U A20G G41C C60U G67A: ≤ 0.5; G10A U35G A37U U47C A70G: ≤ 0.5. As for C5G C22A C33G, the figure is 0.61.

Take C5U G10C C33U C46G: the yeast fitness is ≤ 0.5. As for U8A A36U, the figure is 0.559; as for G17A A42U C55U C62A, ≤ 0.5. As for U2G C27U G41A A42U C46G, the yeast fitness is ≤ 0.5. Next, A21G G23A C27G A37U G44A C49U: 0.564; G6A G17C U35A G39A C55G C60U G67C: ≤ 0.5. As for C34G U47C, the figure is 0.599; as for G6A A20U A21G C61U, ≤ 0.5; as for U19C C24U G51A, 0.66. As for U13C A15U C61U A65C, the figure is ≤ 0.5; as for A14C C22G G25A C31U G58A, ≤ 0.5; as for G23A U28C C30A C46U A70U, ≤ 0.5. For the variant U3C U19A G68A, the yeast fitness was determined as 0.698.

Turning to G10A U13A C24A U54A, the yeast fitness is ≤ 0.5. Next, C4G U19A C31G: ≤ 0.5; C22U G25A A42C C49G U59A A65U: ≤ 0.5. Next, C11U U13C C30A G52A A69U: ≤ 0.5; C4U A36U U47C: ≤ 0.5; U7A C27A A65U: 0.603. U3C C27U G56A C61A: the yeast fitness was ≤ 0.5. As for C27U A36U G38C A43C G63A, the figure is ≤ 0.5. As for U8A G58A G67U, the figure is 0.618; as for G17A G58A A69C, 0.575; as for G25C C62A, 0.845. As for A21U A65G, the figure is 0.942; as for C49G G56A A65C, 0.543; as for G6C G25C A40U A65C, ≤ 0.5.

As to G6C A15G A21G G25A A40C C61A A65U, the yeast fitness was ≤ 0.5. Regarding C49G U53C C55A G63A, the yeast fitness is ≤ 0.5.

With U26G U35A G41A C46U G68A, the yeast fitness was ≤ 0.5. Take U53C A65U C66U: the yeast fitness is ≤ 0.5. As for G9C C30A U35C C46G U54C G67C, the figure is ≤ 0.5. As for G17C C24G G48C, the figure is ≤ 0.5; as for C5U C11U A15G G48C, 0.553. With G25A G48C, the yeast fitness came to 1.14. Next, U16C C22U C24U C29U: ≤ 0.5. As for G10A U16A A65C, the figure is ≤ 0.5; as for U16A A21C G44A U59A, 0.847; as for C5U U16C C22G C29G, ≤ 0.5. Next, C4A U32C G58C: 0.588.

For G10C A20G A21C C27A C49U U54A A70C, the yeast fitness stood at 0.653. Next, U47A C60U G63C A69U: ≤ 0.5; C5U C11U U28C C34G A40G A43G C46G G52A C55U C66U: ≤ 0.5; C31U A37C A43U G50C A57G: 0.586. As for C4G C34G U47A C49A A65G, the figure is 0.519. For U16C C24G U28A, the yeast fitness is ≤ 0.5.

Consider A20C C29U A37G, for which the yeast fitness was found to be 0.753. Regarding U3A U16C A20C G67A, the yeast fitness came to 0.541. Consider G17C U28G G48A, for which the yeast fitness came out at 0.558. As for G9A G17C, the figure is 0.668. In the case of A15U C31G, the yeast fitness is 0.676. Next, U8C G23C C29G A45U C66U: ≤ 0.5; A37G A45G G48A: 0.557; A36G G38C G52C A57U: ≤ 0.5. As for A20U A40G G44C G58C, the figure is 0.574. Next, C11A A42C A65U C66U: 0.623; U28C A37C A40U G63A A70C: ≤ 0.5. For U8C U19A C22G C24U C33G, the yeast fitness is ≤ 0.5.

On to C4G C49A G56C C61U, for which the yeast fitness came to 0.609.

For C5U C29G C49U A69U, the yeast fitness is ≤ 0.5. Next, C5U C11U A40U G48A C49U: 0.709; U2A A15U C34A G39C A40C G56C C61G C62G G68C: ≤ 0.5; C11A C24U: 0.61.

For the variant U8A U26G C29A C46U G58A, the yeast fitness was ≤ 0.5.

Consider C24A C27U U28G, for which the yeast fitness is 0.511. C5G G38A A43U G56A: the yeast fitness is ≤ 0.5. Consider C4G G17U G23A C55A C61A, for which the yeast fitness is ≤ 0.5.

On to U47C C66U A70U, for which the yeast fitness amounted to 0.548. As for G12C C30U G56A, the figure is 0.54; as for A20G C30U C55U, ≤ 0.5; as for G23C C24U A36G A57U G63A, ≤ 0.5. Next, U3A G10A C27U A40U: ≤ 0.5; A45G G58C: 0.958.

With U16A U53G C62G, the yeast fitness was ≤ 0.5. As for U7A A20G C31A, the figure is ≤ 0.5.

For the variant U3C C11U A40U G58A, the yeast fitness is 0.627. Next, C4A G48A C61U: 0.661; G12A A37G G39C A57C: ≤ 0.5. As for A40C G44C C55G, the figure is ≤ 0.5; as for C4G A21G G50A, 0.718. Next, U16C A65C: 0.955; G39A A45C C61U: 0.706; C29G A42G G52C: 0.702.

As to C5U A15C G18A G23A U35C A42G C49A, the yeast fitness is ≤ 0.5. Next, U2A A14U C46U: 0.595; A20U G39A G51A U54G A65C A70C: 0.554. Next, A42C C62A C66G: ≤ 0.5. As for G41C U54C, the figure is 0.889; as for U7A A43C, 0.824. As for U16C G17C C31U A37U, the yeast fitness was ≤ 0.5. In the case of U54C C61A, the yeast fitness was determined as 0.776. Next, C11U A15G C46A A57G: 0.629. As to U16A G68A A70C, the yeast fitness was found to be 0.606. As for U2G C4U U7G C11G A15C G18A U28C C55U, the figure is ≤ 0.5; as for C4U G52A C60A, 0.823; as for C5G C24G C30G C31U U35A A36U, 0.755.

As for G17A A42U A57U, the yeast fitness was ≤ 0.5. For the variant U19C G48A, the yeast fitness was 1.04. Next, A20G A37G U59A A70C: ≤ 0.5; C24U C30A C55U: ≤ 0.5. As for C4G A21G U28A A69U, the figure is ≤ 0.5; as for G6A A15C G23U, ≤ 0.5.

For the variant U53A G63A, the yeast fitness is 0.618. Next, C5G U13C A21G C49A: ≤ 0.5.

With U19G G58C, the yeast fitness was determined as 1.03. As for U47G C62G A69C, the figure is 0.508; as for A15G C30G A42C A43C C46G, ≤ 0.5; as for G6C A20U C22U C24U, ≤ 0.5. Take U13G A14U U16A G17U G67C: the yeast fitness was ≤ 0.5.

Consider C24U U35C C55G A70U, for which the yeast fitness worked out at 0.569. For the variant A36C G48C U53C A70C, the yeast fitness is ≤ 0.5. Next, C11G A20C A43G U59C: ≤ 0.5; A45U A57C: 0.617; G48A G58C: 0.979. With U3A G51A A65G A69C, the yeast fitness is 0.544.

Regarding C11U A14C C29U C30G A40G C49A, the yeast fitness was ≤ 0.5. Next, C31U A36U: 0.591; G12C C24G C49G: ≤ 0.5.

For U7G C62A, the yeast fitness stood at 0.612. Next, C24U C30A: 0.898.

Consider U7C G44A, for which the yeast fitness amounted to 0.807.

On to G10C C33A A45C C55U, for which the yeast fitness is ≤ 0.5. As for C4A G17A A21G C24G G67A A70G, the figure is ≤ 0.5; as for C4U A20C C34U C55U, 0.532. As for G25C G41C C46U C61G, the figure is ≤ 0.5.

Consider U2A C5A U53G, for which the yeast fitness was found to be 0.514. For the variant C5G G10C U13G A37C, the yeast fitness turned out to be 0.508. A36U A40U A65C C66U: the yeast fitness was ≤ 0.5. As for U7C C49A, the figure is 0.732.
